Assay outcomes deposited in PubChem by several laboratories.
Hits are enriched below; roughly 2.1% of the tested compounds scored in any of these assays.
DNMT1 block: blocks human DNA methyltransferase DNMT1; 360,000 compounds, 0.83% hits; inhibition (reported as % activation of signal), % at 10 µM; P26358; DNMT1 molecular beacon, Hinp1I cleavage, fluorescence; in the data active = inhibition above about 50%
Target sequence (P26358 504-1616 limits assumed): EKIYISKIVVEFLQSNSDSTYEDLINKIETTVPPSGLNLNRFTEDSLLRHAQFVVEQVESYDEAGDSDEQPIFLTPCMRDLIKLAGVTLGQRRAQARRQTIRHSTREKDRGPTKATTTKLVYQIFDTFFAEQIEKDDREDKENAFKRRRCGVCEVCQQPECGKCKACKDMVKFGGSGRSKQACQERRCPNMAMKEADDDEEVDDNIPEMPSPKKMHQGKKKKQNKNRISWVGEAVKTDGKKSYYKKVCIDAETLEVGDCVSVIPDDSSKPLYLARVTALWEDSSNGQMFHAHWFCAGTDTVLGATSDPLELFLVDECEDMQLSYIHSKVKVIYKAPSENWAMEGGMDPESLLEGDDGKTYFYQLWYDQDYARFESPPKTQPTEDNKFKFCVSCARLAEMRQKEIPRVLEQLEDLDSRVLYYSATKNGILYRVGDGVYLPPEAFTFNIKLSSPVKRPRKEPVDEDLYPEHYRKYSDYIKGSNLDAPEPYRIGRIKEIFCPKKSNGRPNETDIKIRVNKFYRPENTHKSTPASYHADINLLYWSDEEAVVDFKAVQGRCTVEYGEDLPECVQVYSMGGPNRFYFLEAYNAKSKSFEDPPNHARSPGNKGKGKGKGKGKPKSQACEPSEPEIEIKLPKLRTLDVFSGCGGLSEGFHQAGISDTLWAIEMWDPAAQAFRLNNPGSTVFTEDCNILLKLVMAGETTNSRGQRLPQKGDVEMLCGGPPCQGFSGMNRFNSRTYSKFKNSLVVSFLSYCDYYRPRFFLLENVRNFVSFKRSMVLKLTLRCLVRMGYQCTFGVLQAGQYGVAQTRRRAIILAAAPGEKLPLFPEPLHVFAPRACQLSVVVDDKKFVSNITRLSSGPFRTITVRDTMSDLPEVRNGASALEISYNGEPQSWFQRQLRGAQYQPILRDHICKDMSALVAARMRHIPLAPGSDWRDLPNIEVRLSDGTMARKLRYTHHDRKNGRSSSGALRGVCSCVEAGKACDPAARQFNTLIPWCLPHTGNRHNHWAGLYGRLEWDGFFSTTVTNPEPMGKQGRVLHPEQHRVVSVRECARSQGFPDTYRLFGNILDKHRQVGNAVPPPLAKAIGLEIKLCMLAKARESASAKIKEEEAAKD
GRK2 aptamer HTS: inhibitors of human GRK2 displacing RNA aptamer | P25098 | AID 488847 | inhibition of aptamer binding, % at 10 µM | bead flow cytometry, FAM-aptamer displacement from GRK2 | 330,000 compounds, 0.59% hits;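 active = inhibition of aptamer binding above 40%, roughly 3 SD of noise, on plates passing a quality check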;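 note: median bead fluorescence of bound FAM aptamer so fluorescent compounds give negative values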
SUMO1 PPI mod: SUMO1-SIM interaction modulation; P63165; SUMO1 binding to a labelled peptide, TR-FRET, 1 h; inhibition, % at 20 µM; 360,000 compounds, 0.33% hits; AID 602429; in the data active = inhibition above about 37%
STEP block: STEP (human) phosphatase inhibition | P54829 | 360,000 compounds, 0.25% hits | inhibition, % at 20 µM | recombinant STEP, OMFP fluorogenic substrate, fluorescence;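 active = inhibition at 20 µM, scaled per plate between control wells, above about 37%, limit read from the data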
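Material: STEP (striatal-enriched tyrosine phosphatase) enzyme, cell-free; Compound dosing: 20 µM single dose in 1% DMSO; Technique: fluorescence read at 480 nm ex / 540 nm em; Times: reaction 20 min, ambient temperature; Medium: 50 mM Bis-Tris pH 6.0 with 2.5 mM DTT and 0.005% Tween 20; Also added: OMFP at 25 µM.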
LMPTP block: blocks human LMPTP phosphatase; AID 651560; inhibition, % at 20 µM; P24666; recombinant LMPTP-A, OMFP fluorogenic substrate, fluorescence intensity; 360,000 compounds, 0.22% hits;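 active = compounds that cut the enzyme signal by at least half of the control window in the single-dose screen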
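Assay system: LMPTP-A phosphatase enzyme | Input: 0.625 nM enzyme | Also added: Fluorogenic phosphatase substrate OMFP at 400 µM final | Compound dosing: One test concentration per compound, 20 µM, with 3% DMSO overall | Schedule: 50 min enzyme reaction at room temperature, protected from light | Signal: Fluorescence intensity | Benchmarks: no-enzyme and uninhibited controls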
Scp1 inh: blocks human Scp-1 phosphatase activity | Q9GZU7 | Recombinant Scp1, phosphopeptide, malachite green phosphate absorbance | inhibition, % at 20 µM | 340,000 compounds, 0.88% hits;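 active = inhibition above about 50% at 20 µM, limit read from the data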
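Test system: SCP-1 phosphatase catalytic domain, residues 76-261; measured by: colorimetric phosphate reagent with accelerator and stabiliser, absorbance at 630 nm; timing: enzyme reaction 45 min at room temperature, colour 5 min, stabilisation 30 min; also added: Phosphorylated 17-residue peptide substrate; compound dosing: one concentration, 20 µM, with 1.0% DMSO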
GRK2 CP1: human GRK2 inhibition confirmation, cherry pick 1. shares compounds with GRK2 aptamer HTS. bead-bound GRK2, FAM-aptamer displacement, flow cytometry. aptamer displacement, % at 10 µM. 2,000 compounds, 4% hits. AID 504451;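 active = aptamer displacement above 40%, near three times the noise of non-fluorescent compounds, on plates passing quality checks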;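 note: negative values mostly reflect intrinsic compound fluorescence rather than true enhancement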
FAM quench CP1: aptamer fluorescence quenching in GRK2 counter-screen | shares compounds with GRK2 aptamer HTS | Carboxyfluorescein RNA aptamer on beads, flow cytometry quenching; stronger effect = lower value | fluorescence response (% of DMSO), % at 10 µM | 2,000 tested, under 10 active | AID 504580;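 active = compounds that quench the bead-bound fluorescent RNA probe, cutting fluorescence to under half of the solvent control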;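 note: counterscreen run without GRK2 so only probe quenching by compound is measured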
GRK2 CP2: human GRK2 inhibition confirmation, cherry pick 2. shares compounds with GRK2 aptamer HTS. bead-bound GRK2, FAM-aptamer displacement, flow cytometry. inhibition of aptamer binding, % at 10 µM. 360 tested, under 10 active;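 active = inhibition of aptamer binding above 40%, about triple the noise seen with nonglowing compounds, on plates passing quality control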;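 note: negative values mostly come from compounds that fluoresce themselves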
FAM quench CP2: aptamer fluorescence quenching in GRK2 counter-screen | shares compounds with GRK2 aptamer HTS | 360 tested, under 10 active | AID 588494 | fluorescence response vs DMSO, % at 10 µM | carboxyfluorescein RNA aptamer beads, flow cytometry quenching; stronger effect = lower value;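 active = response vs DMSO under 50%, meaning signal dropped by over half, treated as fluorescence quencher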;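 note: labelled aptamer on streptavidin beads without GRK2 as a quench counter-screen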
Hits are given with their value.

How did CC(=O)Nc1ccc(NC(=O)CSc2nnc(-c3ccco3)o2)cc1 do in these assays?
DNMT1 block: inactive; GRK2 aptamer HTS: inactive; SUMO1 PPI mod: inactive; STEP block: inactive; LMPTP block: inactive; Scp1 inh: inactive

Results for COCCNC(=O)c1c(N)n(-c2ccccc2)c2nc3ccccc3nc12 ?
DNMT1 block: inactive; GRK2 aptamer HTS: inactive; SUMO1 PPI mod: inactive; STEP block: inactive; LMPTP block: inactive; Scp1 inh: inactive; GRK2 CP1: inactive; FAM quench CP1: inactive

What do the screens show for `CC(CNC(=O)c1ccc2c(c1)OCO2)c1ccc([N+](=O)[O-])cc1` (centres undefined)?
DNMT1 block: inactive; GRK2 aptamer HTS: 67; SUMO1 PPI mod: inactive; STEP block: inactive; LMPTP block: inactive; Scp1 inh: inactive; GRK2 CP1: inactive; FAM quench CP1: inactive

Results for O=C(Nc1ccccc1N1CCCC1)c1ccco1 ?
DNMT1 block: inactive; GRK2 aptamer HTS: inactive; SUMO1 PPI mod: inactive; STEP block: inactive; LMPTP block: inactive; Scp1 inh: inactive

What do the screens show for `Cc1ccc(CNC(=O)C2CCCN(Cc3cnn(-c4ccccc4)c3-n3cccc3)C2)cc1` (centres undefined)?
DNMT1 block: inactive; GRK2 aptamer HTS: inactive; SUMO1 PPI mod: inactive; STEP block: inactive; LMPTP block: inactive; Scp1 inh: inactive; GRK2 CP1: inactive; FAM quench CP1: inactive

What do the screens show for `COc1cccc(N2CCN(S(=O)(=O)c3ccc(-c4cnc(C5CC5)o4)cc3)CC2)c1`?
DNMT1 block: inactive; GRK2 aptamer HTS: inactive; SUMO1 PPI mod: inactive; STEP block: inactive; LMPTP block: inactive; Scp1 inh: inactive

Results for CC(=O)N(c1ccccc1)c1ccc([N+](=O)[O-])cc1[N+](=O)[O-] ?
DNMT1 block: inactive; GRK2 aptamer HTS: inactive; SUMO1 PPI mod: inactive; STEP block: inactive; LMPTP block: inactive; Scp1 inh: inactive; GRK2 CP2: inactive; FAM quench CP2: inactive

How did O=C(COC(=O)c1cc(=O)[nH]c2ccccc12)NC(=O)c1ccccc1 do in these assays?
DNMT1 block: inactive; GRK2 aptamer HTS: 68; SUMO1 PPI mod: inactive; STEP block: inactive; LMPTP block: inactive; Scp1 inh: inactive; GRK2 CP1: inactive; FAM quench CP1: inactive

What do the screens show for `O=C(Nc1ccccc1)N1CCCN(Cc2ccccc2F)C1`?
DNMT1 block: inactive; GRK2 aptamer HTS: 99.0; SUMO1 PPI mod: inactive; STEP block: inactive; LMPTP block: inactive; Scp1 inh: inactive; GRK2 CP1: inactive; FAM quench CP1: inactive

How did O=C1C2CCCN2C(=O)N1CCCCN1CCN(c2cccc(Cl)c2)CC1 (centres undefined) do in these assays?
DNMT1 block: inactive; GRK2 aptamer HTS: 100.0; SUMO1 PPI mod: inactive; STEP block: inactive; LMPTP block: inactive; Scp1 inh: inactive; GRK2 CP2: inactive; FAM quench CP2: inactive

What do the screens show for `CC(=O)c1cccc(NC(=O)c2cnn(-c3ccccc3)c2C)c1`?
DNMT1 block: inactive; GRK2 aptamer HTS: inactive; SUMO1 PPI mod: inactive; STEP block: inactive; LMPTP block: inactive; Scp1 inh: inactive; GRK2 CP1: inactive; FAM quench CP1: inactive

How did C#CCNC(=O)c1ccc2sc([C@@H]3O[C@H](CO)[C@H](O)[C@H](O)[C@H]3O)nc2c1 do in these assays?
DNMT1 block: inactive; SUMO1 PPI mod: inactive; STEP block: inactive; LMPTP block: inactive

Results for C#CC(C)OCC1CNC(=S)O1 (centres undefined) ?
DNMT1 block: inactive; SUMO1 PPI mod: inactive; STEP block: inactive; LMPTP block: inactive

What do the screens show for `COc1ccc(CC(=O)Nc2nc(-c3ccc(F)c(F)c3)cs2)cc1`?
DNMT1 block: inactive; GRK2 aptamer HTS: 92; SUMO1 PPI mod: inactive; STEP block: inactive; LMPTP block: inactive; Scp1 inh: inactive; GRK2 CP1: inactive; FAM quench CP1: inactive

How did CC(NC(=O)OCc1ccccc1)c1ccccc1 (centres undefined) do in these assays?
DNMT1 block: inactive; GRK2 aptamer HTS: inactive; SUMO1 PPI mod: inactive; STEP block: inactive; LMPTP block: inactive; Scp1 inh: inactive

How did Cc1cc(C)c(NC(=O)CN2C(=O)NC3(CCCCC3)C2=O)c(Cl)c1 do in these assays?
DNMT1 block: inactive; GRK2 aptamer HTS: 83; SUMO1 PPI mod: inactive; STEP block: inactive; LMPTP block: inactive; Scp1 inh: inactive; GRK2 CP1: inactive; FAM quench CP1: inactive

What do the screens show for `O=C(CC[C@H]1O[C@@H](n2ccc(=O)[nH]c2=O)[C@H](O)[C@@H]1O)NC1CCN(Cc2ccccc2)C1` (some centres undefined)?
DNMT1 block: inactive; SUMO1 PPI mod: inactive; STEP block: inactive; LMPTP block: inactive

How did Cc1ccc(NC(=O)CSc2ccccc2NC(=O)c2ccccc2)cc1Cl do in these assays?
DNMT1 block: inactive; GRK2 aptamer HTS: inactive; SUMO1 PPI mod: inactive; STEP block: inactive; LMPTP block: inactive; Scp1 inh: inactive

What do the screens show for `O=C(CN(Cc1ccc(F)cc1)C(=O)CCC(=O)Nc1ccccn1)NCc1ccco1`?
DNMT1 block: inactive; GRK2 aptamer HTS: 100; SUMO1 PPI mod: inactive; STEP block: inactive; LMPTP block: inactive; Scp1 inh: inactive; GRK2 CP1: inactive; FAM quench CP1: inactive

What do the screens show for `Cc1nc(SCC(=O)Nc2nc3ccccc3s2)c(C#N)c(C)c1C`?
DNMT1 block: inactive; GRK2 aptamer HTS: inactive; SUMO1 PPI mod: inactive; STEP block: inactive; LMPTP block: inactive; Scp1 inh: inactive

What do the screens show for `COc1ccc(C2=NN(c3ccc(C=O)cc3)C(c3ccccc3)C2)cc1` (centres undefined)?
GRK2 aptamer HTS: inactive; Scp1 inh: inactive

Results for CCOc1ccc(C(C)=O)cc1CN1C(=O)NC2(CCCCCC2)C1=O ?
DNMT1 block: inactive; GRK2 aptamer HTS: 83; SUMO1 PPI mod: inactive; STEP block: inactive; LMPTP block: inactive; Scp1 inh: inactive; GRK2 CP1: inactive; FAM quench CP1: inactive

What do the screens show for `Cn1c(=O)c2c(nc(SCc3cccnc3)n2Cc2ccccc2)n(C)c1=O`?
DNMT1 block: inactive; GRK2 aptamer HTS: inactive; SUMO1 PPI mod: inactive; STEP block: inactive; LMPTP block: inactive; Scp1 inh: inactive
